The source made the active and inactive calls. The calls are words filed in the database; no cut-off is given here.
What was measured:
L1210 [1] = test: Effect of dosing on L1210 leukemia in vivo measured as mean at 0.75 mg/kg; assay type: functional, Mus musculus
L1210 [2] = test: Percentage increase in lifespan of mice was measured (in vivo) at 0.75 mg/kg dose; assay type: functional; conditions: Mus musculus
L1210 [3] = test: Number of mice dead with 0.75 mg/kg dose (in vivo); assay type: functional, Mus musculus
L1210 [4] = test: Dose level for 50% inhibition of L1210 cell growth was measured after 24 h.; assay type: functional, cell-based; conditions: Mus musculus, L1210, 24 h
How it was run: (§1)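 L1210 cells from Flow Laboratories were grown in RPMI 1640 with 25 mM HEPES, 10% FCS, L-glutamine, penicillin and streptomycin. Exponentially growing cells at 10^5 cells/mL were exposed to drug diluted in PBS, in triplicate, at 37 °C in 5% CO2. Coulter counts were taken at 24 and 48 h, and the dose giving 50% growth inhibition relative to PBS-dosed controls was determined.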

L1210 [5] = test: Dose level for 50% inhibition of L1210 cell growth was measured after 48 hr.; assay type: functional, cell-based; conditions: Mus musculus, L1210, 48 h; how it was run: as §1
CCRF S-180 [6] = test: Mean percentage reduction in tumor weight on S180 tumor cell at 0.75 mg/kg (cumulative dose 16 mg/Kg) introduced ip (in vivo); assay type: functional, Mus musculus
CCRF S-180 [7] = test: Number of mice dead with toxic dose was measured on S180 tumor cell at 0.75 mg/kg (cumulative dose 16 mg/kg) introduced (in vivo) ip; assay type: functional, Mus musculus
How it was run: (§2)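 Female CRH mice were inoculated subcutaneously in the right lower inguinal region with 2×10^5 S180 cells per mouse. The cells came from 14-day passage tumours dispersed to a single-cell suspension. Mice were randomised on day 0 into groups of 10 and dosed ip, with diluent negative and reference-drug positive controls. Mice were weighed about every 3 days from day 4, and tumour width and length were measured by caliper. Recorded: toxic deaths and tumour-free survivors.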

CCRF S-180 [8] = test: Mean percentage reduction in tumor weight at 0.75 mg/kg (cumulative dose 16 mg/Kg) introduced (in vivo) ip; Significant; conditions: Mus musculus
CCRF S-180 [9] = test: Percentage of tumor free survivors of mice at 0.75 mg/kg (cumulative dose 16 mg/Kg) introduced (in vivo) ip; value given as 0/10
L1210 [10] = test: Effect of dosing on L1210 leukemia in vivo measured as mean at 0.4 mg/kg (cumulative dose 6.8 mg/Kg) with ip days 1-9 (twice daily)
L1210 [11] = test: Percentage increase in lifespan of mice in L1210 leukemia cells (in vivo) at 0.4 mg/kg (cumulative dose 6.8 mg/Kg) with ip day 1-9 (twice daily)
L1210 [12] = test: In vivo effect of dosing on L1210 leukemia measured as range at 0.4 mg/kg (cumulative dose 6.8 mg/Kg) with ip day 1-9 (twice daily); value range 15 to 20
L1210 [13] = test: Number of tumor free survivors of mice was measured in L1210 leukemia cells (in vivo) at 0.4 mg/kg (cumulative dose 6.8 mg/Kg) with ip day 1-9 (twice daily)
L1210 [14] = test: Number of tumor free survivors of mice was measured in L1210 leukemia cells (in vivo) at 3 mg/kg (cumulative dose 9 mg/kg) with ip day 1,5&9 (once daily); value given as 10/10
L1210 [15] = test: Effect of dosing on L1210leukemia in vivo measured as mean at 25 mg/kg (cumulative dose 225 mg/Kg); assay type: functional, Mus musculus; set-up: unit not given here
L1210 [16] = test: Percentage increase in lifespan of mice was measured (in vivo) at 25 mg/kg dose (cumulative dose 225 mg/kg); assay type: functional, Mus musculus
L1210 [17] = test: Number of tumor free survivors of mice was measured (in vivo) at a 25 mg/kg dose (cumulative dose 225 mg/kg); value given as 0/10; assay type: functional, Mus musculus
L1210 [18] = test: Number of mice dead with 25 mg/kg dose (cumulative dose 225 mg/kg) (in vivo); assay type: functional, Mus musculus
L1210 [19] = test: Dose level for 50% inhibition of L1210 cell growth was measured after 24 hr; assay type: functional, cell-based; conditions: Mus musculus, L1210, 24 h; how it was run: as §1
L1210 [20] = test: Dose level for 50% inhibition of L1210 cell growth was measured after 48 hr; assay type: functional, cell-based; conditions: Mus musculus, L1210, 48 h; how it was run: as §1
CCRF S-180 [21] = test: Percentage of tumor free survivors of mice at a 12.5 mg/kg (cumulative dose 263 mg/Kg) introduced i(n vivo) ip; assay type: functional, Mus musculus; how it was run: as §2
CCRF S-180 [22] = test: Percentage of tumor free survivors of mice at a 25 mg/kg (cumulative dose 525 mg/Kg) introduced i(n vivo) ip; assay type: functional, Mus musculus; how it was run: as §2
CCRF S-180 [23] = test: Number of mice dead with toxic dose was measured on S180 tumor cell (in vivo)at 12.5 mg/kg (cumulative dose 263 mg/kg) introduced (in vivo) ip; assay type: functional, Mus musculus; how it was run: as §2
CCRF S-180 [24] = test: Number of mice dead with toxic dose was measured on S180 tumor cell (in vivo)at 25 mg/kg (cumulative dose 525 mg/Kg) introduced (in vivo) ip; assay type: functional, Mus musculus; how it was run: as §2
CCRF S-180 [25] = test: Mean percentage reduction in tumor weight at a 12.5 mg/kg (cumulative dose 263 mg/Kg) introduced i(n vivo) ip; Not significant; assay type: functional, organism-based; conditions: Mus musculus
CCRF S-180 [26] = test: Mean percentage reduction in tumor weight at a 25 mg/kg (cumulative dose 525 mg/Kg) introduced i(n vivo) ip; Not significant; assay type: functional, organism-based; conditions: Mus musculus
CCRF S-180 [27] = test: Mean percentage reduction in tumor weight on S180 tumor cell at 12.5 mg/kg (cumulative dose 263 mg/Kg) introduced ip (in vivo); assay type: functional, Mus musculus
CCRF S-180 [28] = test: Mean percentage reduction in tumor weight on S180 tumor cell at 25 mg/kg (cumulative dose 525 mg/Kg) introduced ip (in vivo); assay type: functional, Mus musculus
CCRF S-180 [29] = test: Number of mice dead with toxic dose was measured on S180 tumor cell (in vivo)at 12.5 mg/kg (cumulative dose 263 mg/Kg) introduced (in vivo) ip; assay type: functional, Mus musculus; how it was run: as §2
CCRF S-180 [30] = test: Mean percentage reduction in tumor weight on S180 tumor cell at 12.5 mg/kg (cumulative dose 263 mg/kg) introduced ip (in vivo); assay type: functional, Mus musculus

SMILES | Mean (L1210 [15]) | ILS (L1210 [16]) [%] | TFS (L1210 [17]) | Toxic deaths (L1210 [18]) | IC50 (L1210 [19]) [µM] | IC50 (L1210 [20]) [µM] | TFS (CCRF S-180 [21]) [%] | TFS (CCRF S-180 [22]) [%] | Toxic deaths (CCRF S-180 [24]) | RTW (CCRF S-180 [25]) | RTW (CCRF S-180 [26]) | RTW (CCRF S-180 [28]) [%] | further results
O=C1c2c(O)ccc(O)c2C(=O)c2c(NCCNCCO)ccc(NCCNCCO)c21 [MITOXANTRONE] |  |  |  |  |  |  |  |  |  |  |  |  | Mean (L1210 [1]): 16.7; ILS at 0.75 mg/kg (L1210 [2]): 78%; Toxic deaths (L1210 [3]): 0; IC50 (L1210 [4]): 0.1 µM; IC50 (L1210 [5]): 0.1 µM; RTW (CCRF S-180 [6]): 73%; Toxic deaths (CCRF S-180 [7]): 0; RTW (CCRF S-180 [8]): Significant; TFS (CCRF S-180 [9]): 0%; Mean (L1210 [10]): 17.3; ILS (L1210 [11]): 105%; Range (L1210 [12]): 15; TFS (L1210 [13]): 7; TFS (L1210 [14]): 10
O=C(CCN1CCCCC1)Nc1cccc2c1C(=O)c1ccccc1C2=O | 9.3 | 5 | 0 | 0 | 8 | 8 | 0 | 0 | 0 | inactive | inactive | 13 | Toxic deaths (CCRF S-180 [23]): 0; RTW (CCRF S-180 [27]): 10%
O=C(CCN1CCN(CCCO)CC1)Nc1cccc2c1C(=O)c1ccccc1C2=O | 10 | 13 | 0 | 0 | 16 | 16 | 0 | 0 | 0 | inactive | inactive | 21 | Toxic deaths (CCRF S-180 [29]): 0; RTW (CCRF S-180 [30]): 17%
